Assay results: PMC8513424 (Laryngoscope Investigative Otolaryngology, 2021)
Read-outs that look alike come from different tables or passages of the source.

Columns and labels:
[1] = Pilot 2 plasma AR‐42 concentration by LC‐MS/MS; assay type: in vivo, human; details: 40 mg; for Concentration in plasma, Before surgery: mean of three trials
In short: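 Dosing was 40 mg orally three times weekly for 3 weeks before surgery. Venous blood was drawn at induction of anesthesia and again at tumor removal (about 3-4 h after surgery start). Plasma was separated by cold centrifugation and kept frozen. Drug was quantified by LC-MS/MS against a standard curve, as the mean of three runs. Pre-operative and removal-time levels were compared by paired t-test (P ≤ .05).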

[2] = system: NF2‐deficient benign meningioma Ben‐Men‐1 cells; details: cited from earlier work
[3] = system: patients with multiple myeloma, and T‐ and B‐cell lymphomas; details: three times weekly for 3 weeks of a 28‐day cycle; cited from earlier work
[4] = system: NF2‐associated or sporadic VS or meningiomas; assay: Pilot 1 tumor volumetric measurement by MRI; assay type: in vivo, human
[5] = Patient 1.1, 837 days on AR‐42, Left parieto‐occipital Meningioma
[6] = Patient 1.1, 837 days on AR‐42, Right neck Schwannoma
[7] = Patient 1.1, Left parieto‐occipital Meningioma
[8] = Patient 1.1, Right IAC Schwannoma
[9] = Patient 1.1, Right neck Schwannoma
[10] = Patient 1.2, 84 days on AR‐42, Right intradural C1 Meningioma
[11] = Patient 1.2, Left trigeminal Schwannoma
[12] = Patient 1.2, Right intradural C1 Meningioma
[13] = Patient 1.4, 275 days on AR‐42, Left IAC Schwannoma
[14] = Patient 1.4, 275 days on AR‐42, Left posterior fossa Meningioma

In the case of `CC(C)[C@H](C(=O)Nc1ccc(C(=O)NO)cc1)c1ccccc1` [AR‐42], the “Concentration in plasma, At tumor removal” value ([1]; Patient # 2.1 (VS)) is reported as 0.3037 µM, the “Concentration in plasma, Before surgery” value ([1]; Patient # 2.1 (VS)) is reported as 0.3623 µM and the “Concentration in plasma, At tumor removal” value ([1]; Patient # 2.2 (VS)) is reported as 0.1211 µM. The “Concentration in plasma, Before surgery” value ([1]; Patient # 2.2 (VS)) was 0.2242 µM, the “Concentration in plasma, At tumor removal” value ([1]; Patient # 2.4 (VS)) was 0.0368 µM and the “Concentration in plasma, Before surgery” value ([1]; Patient # 2.4 (VS)) was 0.0618 µM. The “Concentration in plasma, At tumor removal” value ([1]; Patient # 2.6 (VS)) was 0.0034 µM, the “Concentration in plasma, Before surgery” value ([1]; Patient # 2.6 (VS)) was 0.0035 µM and the “Concentration in plasma, At tumor removal” value ([1]; Patient # 2.7 (meningioma)) was 0.0729 µM. For the same compound, the “Concentration in plasma, Before surgery” value ([1]; Patient # 2.7 (meningioma)) was 0.0991 µM, the “Plasma concentration of AR‐42” value ([1]; first three patients with VS, before and at tumor removal) was 0.062 to 0.36 µM and the “Plasma level after anesthesia” value ([1]; patient with meningioma) was 0.073 µM. For the same compound, the “Plasma level before anesthesia” value ([1]; patient with meningioma) was 0.099 µM, the IC50 ([2]; read-out: IC50, Ben‐Men‐1 cells) was 1 µM and the IC50 ([2]; read-out: IC50 for meningiomas, previous in vitro studies) was about 1 µM. The “Maximum tolerated dose (MTD)” value [3] was 40 mg, the “Median on‐treatment estimated annual growth rate” value ([4]; 11 evaluable lesions) was 22% and the “Median post‐treatment estimated annual growth rate” value ([4]; 11 evaluable lesions) was 10%. The “% Volume growth on Rx” value [4, 5] was 54%, the “On Rx response” value [4, 5] was “PD (progressive disease (>20% increase in volume))” and the “% Volume growth on Rx” value ([4]; Patient 1.1, 837 days on AR‐42, Right IAC Schwannoma) was −2%. For the same compound, the “% Volume growth on Rx” value [4, 6] was 52%, the “On Rx response” value [4, 6] was “PD (progressive disease (>20% increase in volume))” and the “Change in GR Pre to On Rx (%)” value [4, 7] was −128%. The “Change in GR Pre to post Rx” value [4, 7] was −26%, the “Est. annual growth rate On Rx (%)” value [4, 7] was 23% and the “Est. annual growth rate Post Rx” value [4, 7] was 125%. The “Change in GR Pre to On Rx (%)” value [4, 8] was −61%, the “Change in GR Pre to post Rx” value [4, 8] was −10% and the “Est. annual growth rate On Rx (%)” value [4, 8] was −1%. The “Est. annual growth rate Post Rx” value [4, 8] was 50%, the “Change in GR Pre to On Rx (%)” value [4, 9] was −69% and the “Change in GR Pre to post Rx” value [4, 9] was −79%. The “Est. annual growth rate On Rx (%)” value [4, 9] was 22%, the “Est. annual growth rate Post Rx” value [4, 9] was 12% and the “% Volume growth on Rx” value ([4]; Patient 1.2, 84 days on AR‐42, Left trigeminal Schwannoma) was −9%. The “% Volume growth on Rx” value [4, 10] was 26%, the “On Rx response” value [4, 10] was “PD (progressive disease (>20% increase in volume))” and the “Change in GR Pre to On Rx (%)” value [4, 11] was −54%. The “Change in GR Pre to post Rx” value [4, 11] was −11%, the “Est. annual growth rate On Rx (%)” value [4, 11] was −46% and the “Est. annual growth rate Post Rx” value [4, 11] was −3%. For the same compound, the “Change in GR Pre to On Rx (%)” value [4, 12] was 122%, the “Change in GR Pre to post Rx” value [4, 12] was −6% and the “Est. annual growth rate On Rx (%)” value [4, 12] was 138%. For the same compound, the “Est. annual growth rate Post Rx” value [4, 12] was 10%, the “% Volume growth on Rx” value [4, 13] was 60% and the “On Rx response” value [4, 13] was “PD (progressive disease (>20% increase in volume))”. The “% Volume growth on Rx” value [4, 14] was −24%, the “On Rx response” value [4, 14] was “PR (partial response (>20% decrease in volume))” and the “% Volume growth on Rx” value ([4]; Patient 1.4, 275 days on AR‐42, Let foramen magnum Meningioma) was −19%. The “% Volume growth on Rx” value ([4]; Patient 1.4, 275 days on AR‐42, Right IAC Schwannoma) was 9%, the “% Volume growth on Rx” value ([4]; Patient 1.4, 275 days on AR‐42, Right anterior falx Meningioma) was 0% and the “Change in GR Pre to On Rx (%)” value ([4]; Patient 1.4, Left IAC Schwannoma) was −10%.
